Converted amounts (≈) assume the structure as drawn.
Columns and labels:
Type in all cases: functional
Haemophilus influenzae = test: Antibacterial activity against Haemophilus influenzae ATCC 49247 after overnight incubation by broth microdilution method
In short: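 Bacteria were grown on Mueller Hinton chocolate agar. MIC was then determined by CLSI broth microdilution, with azithromycin as the reference and compounds as double dilutions. Inocula were prepared by direct colony suspension at 5 × 10⁴ cfu/well. Plates were read visually after overnight incubation at 37 °C in ambient air.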

Escherichia coli = test: Antibacterial activity against Escherichia coli ATCC 25922 after overnight incubation by broth microdilution method
In short: (§1)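 MIC per CLSI standard broth microdilution, with azithromycin as the reference antibiotic. Compounds were tested as double dilutions. Inocula were made by direct colony suspension at 5 × 10⁴ cfu/well. MIC was read visually after overnight incubation at 37 °C in ambient air.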

Streptococcus pyogenes = test: Antibacterial activity against Streptococcus pyogenes ATCC 700294 after overnight incubation by broth microdilution method
In short: (§2)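 Streptococci were grown on Mueller-Hinton agar with 5% sheep blood. CLSI broth microdilution MIC used double dilutions, with azithromycin as the reference. The test medium was modified by substituting 5% horse serum for lysed horse blood. Direct colony suspension inocula gave 5 × 10⁴ cfu/well. Growth was read visually after overnight incubation at 37 °C in ambient air.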

Streptococcus pneumoniae = test: Antibacterial activity against Streptococcus pneumoniae ATCC 49619 after overnight incubation by broth microdilution method; in short: as §2
Staphylococcus aureus = test: Antibacterial activity against Staphylococcus aureus ATCC 29213 after overnight incubation by broth microdilution method
In short: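 Colonies were grown on Mueller Hinton agar and suspended directly to give 5 × 10⁴ cfu/well. MIC was by CLSI broth microdilution with double dilutions of compound and azithromycin as the reference. Read-out was visual after overnight incubation at 37 °C in ambient air.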

Moraxella catarrhalis = test: Antibacterial activity against Moraxella catarrhalis ATCC 23246 after overnight incubation by broth microdilution method; in short: as §1

Row | SMILES | MIC (Haemophilus influenzae) | MIC (Escherichia coli) | MIC (Streptococcus pyogenes) | MIC (Streptococcus pneumoniae) | MIC (Staphylococcus aureus) | MIC (Moraxella catarrhalis)
1 | Clc1ccc(-n2cc(Cn3cnc4ccccc43)nn2)cc1 | > 128 µg/mL | > 128 µg/mL | > 128 µg/mL | > 128 µg/mL | > 128 µg/mL | 0.5 µg/mL (≈ 1.61 µM)
2 | FC(F)(F)c1ccc(-n2cc(Cn3cnc4ccccc43)nn2)cc1 | > 128 µg/mL | > 128 µg/mL | > 128 µg/mL | > 128 µg/mL | > 128 µg/mL | 16 µg/mL (≈ 46.6 µM)
3 | Cc1nc2ccccc2n1Cc1cn(-c2ccc(C(F)(F)F)cc2)nn1 | > 128 µg/mL | > 128 µg/mL | > 128 µg/mL | > 128 µg/mL | > 128 µg/mL | 64 µg/mL (≈ 179 µM)
4 | Fc1ccc(-n2cc(Cn3cnc4ccccc43)nn2)cc1 | > 128 µg/mL | > 128 µg/mL | > 128 µg/mL | > 128 µg/mL | > 128 µg/mL | 1 µg/mL (≈ 3.41 µM)
5 | Fc1ccccc1-n1cc(Cn2cnc3ccccc32)nn1 | > 128 µg/mL | > 128 µg/mL | > 128 µg/mL | > 128 µg/mL | > 128 µg/mL | 128 µg/mL (≈ 436 µM)
6 | Clc1cc(Cl)cc(-n2cc(Cn3cnc4ccccc43)nn2)c1 | > 128 µg/mL | > 128 µg/mL | > 128 µg/mL | > 128 µg/mL | > 128 µg/mL | 16 µg/mL (≈ 46.5 µM)
7 | Cc1ccc2nc(-c3ccc(NCc4cn(-c5ccc(F)cc5)nn4)cc3)sc2c1 | > 128 µg/mL | > 128 µg/mL | > 128 µg/mL | > 128 µg/mL | > 128 µg/mL | 128 µg/mL (≈ 308 µM)
8 | Cc1ccc2nc(-c3ccc(NCc4cn(-c5ccc(Cl)cc5)nn4)cc3)sc2c1 | > 128 µg/mL | > 128 µg/mL | > 128 µg/mL | > 128 µg/mL | > 128 µg/mL | 64 µg/mL (≈ 148 µM)
9 | Cc1ccc2nc(-c3ccc(NCc4cn(Cc5cc(=O)oc6cc(O)ccc56)nn4)cc3)sc2c1 | > 128 µg/mL | > 128 µg/mL | > 128 µg/mL | > 128 µg/mL | > 128 µg/mL | 
10 | CC[C@H]1OC(=O)[C@H](C)[C@@H](O[C@H]2C[C@@](C)(OC)[C@@H](O)[C@H](C)O2)[C@H](C)[C@@H](O[C@@H]2O[C@H](C)C[C@H](N(C)C)[C@H]2O)[C@](C)(O)C[C@@H](C)CN(C)[C@H](C)[C@@H](O)[C@]1(C)O [AZITHROMYCIN] | 2 µg/mL (≈ 2.67 µM) | 8 µg/mL (≈ 10.7 µM) | 0.125 µg/mL (≈ 0.167 µM) | 0.25 µg/mL (≈ 0.334 µM) | 2 µg/mL (≈ 2.67 µM) | 0.25 µg/mL (≈ 0.334 µM)

— ChEMBL document CHEMBL3632529, “1,2,3-Triazole pharmacophore-based benzofused nitrogen/sulfur heterocycles with potential anti-Moraxella catarrhalis activity” (2015)
